Data on 30 molecules can be found in ChEMBL document CHEMBL1148844, “5-((1H-pyrazol-4-yl)methylene)-2-thioxothiazolidin-4-one inhibitors of ADAMTS-5” (Bioorg Med Chem Lett, 2007).

The target in one assay is T1, A disintegrin and metalloproteinase with thrombospondin motifs 4 (Homo sapiens, UniProt O75173).
T1 sequence (O75173 whole entry): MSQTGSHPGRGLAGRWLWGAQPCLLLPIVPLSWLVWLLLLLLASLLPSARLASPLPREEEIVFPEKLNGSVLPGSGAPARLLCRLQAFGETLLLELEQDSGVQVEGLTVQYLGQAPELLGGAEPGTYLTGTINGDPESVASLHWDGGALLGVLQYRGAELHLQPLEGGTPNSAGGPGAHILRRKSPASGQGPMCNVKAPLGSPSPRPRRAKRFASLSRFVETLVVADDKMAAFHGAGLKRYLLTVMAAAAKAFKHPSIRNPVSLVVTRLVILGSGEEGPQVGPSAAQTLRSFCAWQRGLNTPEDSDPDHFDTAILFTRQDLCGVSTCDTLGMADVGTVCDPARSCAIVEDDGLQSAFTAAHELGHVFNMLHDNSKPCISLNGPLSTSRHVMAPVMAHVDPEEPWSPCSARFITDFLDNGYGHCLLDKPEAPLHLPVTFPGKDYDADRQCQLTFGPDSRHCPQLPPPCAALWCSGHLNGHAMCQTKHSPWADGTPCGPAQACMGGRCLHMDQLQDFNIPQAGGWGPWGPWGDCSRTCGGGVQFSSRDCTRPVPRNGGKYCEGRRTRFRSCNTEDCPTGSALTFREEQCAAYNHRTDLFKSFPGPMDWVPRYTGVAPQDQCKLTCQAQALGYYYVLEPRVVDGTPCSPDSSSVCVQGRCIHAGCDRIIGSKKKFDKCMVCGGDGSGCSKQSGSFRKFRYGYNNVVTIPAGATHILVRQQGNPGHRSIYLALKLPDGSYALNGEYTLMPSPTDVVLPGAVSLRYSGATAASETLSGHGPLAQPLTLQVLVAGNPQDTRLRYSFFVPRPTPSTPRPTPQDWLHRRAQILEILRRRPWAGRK
Description: Inhibition of ADAMTS4 by FRET assay.
The term IC50 denotes the concentration that gives 50% inhibition. The molecule `Cn1nc(C(F)(F)F)c(/C=C2\SC(=S)NC2=O)c1SCc1ccc(C(C)(C)C)cc1` gave an IC50 of 7.5 µM.

The next assay addresses T2, A disintegrin and metalloproteinase with thrombospondin motifs 5 (Homo sapiens, UniProt Q9UNA0).
T2 sequence (Q9UNA0 whole entry): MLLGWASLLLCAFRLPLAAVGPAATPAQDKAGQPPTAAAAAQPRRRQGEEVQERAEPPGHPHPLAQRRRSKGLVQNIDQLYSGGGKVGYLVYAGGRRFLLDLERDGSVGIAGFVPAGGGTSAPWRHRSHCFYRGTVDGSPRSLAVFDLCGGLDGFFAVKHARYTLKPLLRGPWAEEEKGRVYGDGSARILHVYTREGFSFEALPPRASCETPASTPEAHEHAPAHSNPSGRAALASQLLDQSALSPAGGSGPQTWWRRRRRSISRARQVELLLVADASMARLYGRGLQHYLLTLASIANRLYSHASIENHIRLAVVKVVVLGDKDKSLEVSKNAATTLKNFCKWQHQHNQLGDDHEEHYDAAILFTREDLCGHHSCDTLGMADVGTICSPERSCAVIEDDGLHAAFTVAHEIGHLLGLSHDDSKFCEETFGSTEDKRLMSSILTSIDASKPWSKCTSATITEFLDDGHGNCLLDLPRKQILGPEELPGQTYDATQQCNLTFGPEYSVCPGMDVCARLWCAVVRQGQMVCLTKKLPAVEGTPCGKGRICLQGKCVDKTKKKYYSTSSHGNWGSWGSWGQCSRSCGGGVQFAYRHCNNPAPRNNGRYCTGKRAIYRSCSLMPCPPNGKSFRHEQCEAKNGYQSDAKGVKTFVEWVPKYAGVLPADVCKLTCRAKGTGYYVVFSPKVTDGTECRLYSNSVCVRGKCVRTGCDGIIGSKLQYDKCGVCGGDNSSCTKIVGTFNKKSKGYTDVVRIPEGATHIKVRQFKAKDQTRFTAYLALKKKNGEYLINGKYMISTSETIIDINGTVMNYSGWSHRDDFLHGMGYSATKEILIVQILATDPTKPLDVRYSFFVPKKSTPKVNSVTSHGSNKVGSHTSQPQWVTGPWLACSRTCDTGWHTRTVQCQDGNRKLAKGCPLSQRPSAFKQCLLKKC
The assay can be described thus: Inhibition of ADAMTS5 by FRET assay. The essentials: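 Aggrecanase-2 (ADAMTS-5) inhibition reported as IC50 in µM. Values are means of two independent experiments, with standard deviations of ±10%.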
For the molecule `Cn1nc(C(F)(F)F)c(/C=C2\SC(=S)NC2=O)c1N1CCN(c2ccc(Cl)cc2)CC1`, the IC50 is 9 µM.

Molecule `O=C1NC(=S)S/C1=C\c1c(-c2ccccc2)nn(C2CCCCC2)c1N1CCN(c2ncccn2)CC1` returned an IC50 of 8 µM.

`O=C1NC(=S)S/C1=C\c1c(-c2ccccc2)nn(-c2ccccc2)c1SCc1ccco1` came in with an IC50 of 6.7 µM.

`O=C1NC(=S)S/C1=C\c1c(C(F)(F)F)nn(-c2ccccc2)c1OCCc1ccc(F)cc1` yielded an IC50 of 7.1 µM.

On to `O=C1NC(=S)SC1Cc1c(C(F)(F)F)nn(-c2ccccc2)c1SCc1ccc(Cl)cc1` (stereo unspecified), for which the IC50 turned out to be 5.8 µM.

As for `CN1CCN(c2c(/C=C3\SC(=S)NC3=O)c(-c3ccccc3)nn2-c2ccccc2)CC1`, 4.6 µM corresponded to half-maximal inhibition (IC50).

Molecule `O=C1NC(=S)S/C1=C\c1c(-c2ccccc2)nn(C2CCCCC2)c1SCc1ccco1` came in with an IC50 of 4.6 µM.

`O=C1NC(=S)S/C1=C\c1c(C(F)(F)F)nn(-c2ccccc2)c1SCc1ccc(Cl)cc1` displayed an IC50 of 2.5 µM.

On to `O=C1NC(=S)S/C1=C\c1c(C(F)(F)F)nn(-c2ccccc2)c1OCCc1ccc(Cl)cc1`, for which the IC50 was 4.2 µM.

`O=C1NC(=S)S/C1=C\c1c(C(F)(F)F)nn(-c2ccccc2)c1N1CCN(c2ccc(Cl)cc2)CC1` registered an IC50 of 2.1 µM.

For `O=C1NC(=S)S/C1=C\c1c(C(F)(F)F)nn(C2CCCCC2)c1SCc1ccc(Cl)cc1`, 4.2 µM corresponded to half-maximal inhibition (IC50).

Molecule `Cn1nc(C(F)(F)F)c(/C=C2\SC(=S)NC2=O)c1SCc1ccc(Cl)cc1` registered an IC50 of 1.1 µM.

`O=C1NC(=S)S/C1=C\c1c(C(F)(F)F)nn(-c2ccccc2)c1SCc1ccccc1` yielded an IC50 of 16.9 µM.

In turn, `O=C1NC(=S)S/C1=C\c1c(-c2ccccc2)nn(-c2ccccc2)c1SCc1cccs1` yielded an IC50 of 3.7 µM.

Molecule `O=C1NC(=S)S/C1=C\c1c(C(F)(F)F)nn(-c2ccccc2)c1OCCc1cccs1` returned an IC50 of 9.1 µM.

As to `Cn1nc(-c2ccccc2)c(/C=C2\SC(=S)NC2=O)c1SCc1ccco1`, half-maximal inhibition (IC50) was put at 14.1 µM.

`Cn1nc(C(F)(F)F)c(/C=C2\SC(=S)NC2=O)c1SCc1ccccc1Cl` displayed an IC50 of 23.2 µM.

In the case of `Cc1ccc(Sc2c(/C=C3\SC(=S)NC3=O)c(-c3ccccc3)nn2C)cc1`, the IC50 was 8.3 µM.

As for `Cn1nc(C(F)(F)F)c(/C=C2\SC(=S)NC2=O)c1SCc1ccc(C(C)(C)C)cc1`, inhibition was half-maximal at 2.2 µM (IC50).

`O=C1NC(=S)S/C1=C\c1c(C(F)(F)F)nn(C2CCCCC2)c1N1CCN(c2ncccn2)CC1` yielded an IC50 of 11.7 µM.

The target of another assay is T3, A disintegrin and metalloproteinase with thrombospondin motifs 5 (Homo sapiens) (UniProt Q9UNA0).
T3 sequence (whole entry): T2 sequence (Q9UNA0 whole entry)
The assay can be described thus: Inhibition of ADAMTS5 at 20 uM by FRET assay. The essentials: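 Percent inhibition of aggrecanase-2 (ADAMTS-5) measured at a single 20 µM compound level. Reported values are means of two experiments, with standard deviations of ±10%.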
What is called inhibition is the share of the control response that was lost under treatment. Read a high inhibition as strong suppression. As for `Cn1nc(C(F)(F)F)c(/C=C2\SC(=S)NC2=O)c1Sc1ccccc1`, the inhibition turned out to be 28%.

Turning to `COc1ccc(CCOc2c(/C=C3\SC(=S)NC3=O)c(C(F)(F)F)nn2-c2ccccc2)cc1`, the inhibition came to 31%.

With `CN1CCN(c2c(CC3SC(=S)NC3=O)c(C(F)(F)F)nn2-c2ccccc2)CC1` (stereo unspecified), the inhibition is under 40%.

With `O=C1NC(=S)S/C1=C\c1c(C(F)(F)F)nn(-c2ccccc2)c1SCc1ccco1`, the inhibition was determined as 42%.

Regarding `COc1ccc(CSc2c(/C=C3\SC(=S)NC3=O)c(C(F)(F)F)nn2C)cc1`, the inhibition was determined as 53%.

Turning to `Cn1nc(C(F)(F)F)c(/C=C2\SC(=S)NC2=O)c1Sc1ccc(Cl)cc1`, the inhibition turned out to be 47%.

`Cn1nc(C(F)(F)F)c(/C=C2\SC(=S)NC2=O)c1SCc1cccs1` gave an inhibition of 40%.

Molecule `CN1CCN(c2c(/C=C3\SC(=S)NC3=O)c(C(F)(F)F)nn2-c2ccccc2)CC1` registered an inhibition of 45%.

`O=C1NC(=S)SC1Cc1c(C(F)(F)F)nn(-c2ccccc2)c1SCc1ccco1` (stereo unspecified) returned an inhibition of 42%.

In turn, `Cn1nc(C(F)(F)F)c(/C=C2\SC(=S)NC2=O)c1SCc1ccccc1` gave an inhibition of 44%.
